# Several values for one entry are separate records, joined by “and”; a condition that tells them apart may be missing. Equal values may be shown once.
# Tests used:
# [1] = tested on: Fibroblast; assay: Multiplex assay against human fibroblast; format: toxicity, cell-based; conditions: number of replicates 2
# Procedure, shortened: (§1)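 Phenotypes for tubulin, mitochondrial mass and membrane permeability are expressed as per cents of healthy-nucleus cells. Cells were stained live at seeding with Hoechst33342, BioTracker Green Microtubule Cytoskeleton Dye, MitoTracker Red and Annexin V Alexa Fluor 680, then imaged after compound addition on a CQ1 microscope at 37°C and 5% CO2. Machine-learning gating in CellPathfinder separated Hoechst high-intensity objects from normal cells, divided normal cells by nuclear state (healthy, pyknosed, fragmented) and divided pyknosed cells into mitotic or apoptotic.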
# [2] = tested on: U2OS; assay: Multiplex assay against U2OS; format: toxicity, cell-based; conditions: human, number of replicates 2; procedure, shortened: as §1
# [3] = 24 h, 1 µM, compound concentration 1 uM
# [4] = 24 h, 10 µM, compound concentration 10 uM
# [5] = 48 h, 1 µM, compound concentration 1 uM
# [6] = 48 h, 10 µM, compound concentration 10 uM
# [7] = 12 h, 1 µM, compound concentration 1 uM
# [8] = 12 h, 10 µM, compound concentration 10 uM
smiles,measurement,setting,value
CN(C)C/C=C/C(=O)Nc1ccc(C(=O)Nc2cccc(Nc3ncc(Cl)c(-c4c[nH]c5ccccc45)n3)c2)cc1,Population Mitochondria Different-Phenotype (%),[1]; [3],12% and 11%
same,Population Mitotic Cells (%),[1]; [3],37% and 48%
same,Population Normal (%),[1]; [3],100%
same,Population Pyknosed Nuclei (%),[1]; [3],32% and 35%
same,Population Tubulin-Different-Phenotype (%),[1]; [3],37% and 33%
same,Total Cell Count,[1]; [3],132 and 140
same,Population Apoptotic (%),[1]; [4],79% and 84%
same,Population Fragmented Nuclei (%),[1]; [4],12% and 22%
same,Population Healthy Nuclei (%),[1]; [4],31%
same,Population Hoechst High Intensity Objects (%),[1]; [4],1% and 0%
same,Population Membrane Permeable-Phenotype (%),[1]; [4],23% and 16%
same,Population Mitotic Cells (%),[1]; [4],20% and 15%
same,Population Normal (%),[1]; [4],98% and 99%
same,Population Pyknosed Nuclei (%),[1]; [4],55% and 46%
same,Population Tubulin-Different-Phenotype (%),[1]; [4],50% and 74%
same,Total Cell Count,[1]; [4],167 and 178
same,Population Apoptotic (%),[1]; [5],72% and 74%
same,Population Fragmented Nuclei (%),[1]; [5],15%
same,Population Healthy Nuclei (%),[1]; [5],55% and 50%
same,Population Hoechst High Intensity Objects (%),[1]; [5],0%
same,Population Membrane Permeable-Phenotype (%),[1]; [5],11% and 5%
same,Population Mitochondria Different-Phenotype (%),[1]; [5],7% and 8%
same,Population Mitotic Cells (%),[1]; [5],27% and 25%
same,Population Normal (%),[1]; [5],100%
same,Population Pyknosed Nuclei (%),[1]; [5],29% and 34%
same,Population Tubulin-Different-Phenotype (%),[1]; [5],39% and 26%
same,Total Cell Count,[1]; [5],124 and 149
same,Population Apoptotic (%),[1]; [6],93%
same,Population Fragmented Nuclei (%),[1]; [6],32% and 24%
same,Population Healthy Nuclei (%),[1]; [6],20% and 19%
same,Population Hoechst High Intensity Objects (%),[1]; [6],2% and 0%
same,Population Membrane Permeable-Phenotype (%),[1]; [6],25% and 18%
same,Population Mitochondria Different-Phenotype (%),[1]; [6],6% and 5%
same,Population Mitotic Cells (%),[1]; [6],6%
same,Population Normal (%),[1]; [6],97% and 99%
same,Population Pyknosed Nuclei (%),[1]; [6],46% and 56%
same,Population Tubulin-Different-Phenotype (%),[1]; [6],65% and 68%
same,Total Cell Count,[1]; [6],220 and 196
same,Population Apoptotic (%),[2]; [7],81% and 93%
same,Population Fragmented Nuclei (%),[2]; [7],12% and 3%
same,Population Healthy Nuclei (%),[2]; [7],53% and 73%
same,Population Hoechst High Intensity Objects (%),[2]; [7],0%
same,Population Membrane Permeable-Phenotype (%),[2]; [7],0% and 2%
same,Population Mitochondria Different-Phenotype (%),[2]; [7],0% and 4%
same,Population Mitotic Cells (%),[2]; [7],18% and 6%
same,Population Normal (%),[2]; [7],100%
same,Population Pyknosed Nuclei (%),[2]; [7],34% and 22%
same,Population Tubulin-Different-Phenotype (%),[2]; [7],64% and 72%
same,Population Apoptotic (%),[2]; [8],96% and 89%
same,Population Fragmented Nuclei (%),[2]; [8],17% and 9%
same,Population Healthy Nuclei (%),[2]; [8],35% and 56%
same,Population Hoechst High Intensity Objects (%),[2]; [8],0%
same,Population Membrane Permeable-Phenotype (%),[2]; [8],18% and 17%
same,Population Mitochondria Different-Phenotype (%),[2]; [8],4% and 11%
same,Population Mitotic Cells (%),[2]; [8],3% and 10%
same,Population Normal (%),[2]; [8],100%
same,Population Pyknosed Nuclei (%),[2]; [8],46% and 34%
same,Population Tubulin-Different-Phenotype (%),[2]; [8],40% and 48%
same,Population Apoptotic (%),[2]; [3],83% and 94%
same,Population Fragmented Nuclei (%),[2]; [3],17% and 9%
same,Population Healthy Nuclei (%),[2]; [3],31% and 40%
same,Population Hoechst High Intensity Objects (%),[2]; [3],0% and 1%
same,Population Mitochondria Different-Phenotype (%),[2]; [3],27% and 12%
same,Population Normal (%),[2]; [3],100% and 98%
same,Population Pyknosed Nuclei (%),[2]; [3],51% and 50%
same,Population Tubulin-Different-Phenotype (%),[2]; [3],100% and 77%
same,Population Apoptotic (%),[2]; [4],92% and 98%
same,Population Fragmented Nuclei (%),[2]; [4],21% and 11%
same,Population Healthy Nuclei (%),[2]; [4],18% and 31%
same,Population Hoechst High Intensity Objects (%),[2]; [4],0% and 1%
same,Population Membrane Permeable-Phenotype (%),[2]; [4],46% and 27%
same,Population Mitochondria Different-Phenotype (%),[2]; [4],23% and 31%
same,Population Mitotic Cells (%),[2]; [4],7% and 1%
same,Population Normal (%),[2]; [4],100% and 98%
same,Population Pyknosed Nuclei (%),[2]; [4],59% and 57%
same,Population Tubulin-Different-Phenotype (%),[2]; [4],61% and 54%
same,Population Apoptotic (%),[2]; [5],84% and 96%
same,Population Fragmented Nuclei (%),[2]; [5],17% and 10%
same,Population Healthy Nuclei (%),[2]; [5],14% and 18%
same,Population Hoechst High Intensity Objects (%),[2]; [5],0% and 2%
same,Population Membrane Permeable-Phenotype (%),[2]; [5],50% and 44%
same,Population Mitochondria Different-Phenotype (%),[2]; [5],50% and 48%
same,Population Normal (%),[2]; [5],100% and 97%
same,Population Pyknosed Nuclei (%),[2]; [5],67% and 70%
same,Population Tubulin-Different-Phenotype (%),[2]; [5],100% and 88%
same,Population Apoptotic (%),[2]; [6],99% and 95%
same,Population Fragmented Nuclei (%),[2]; [6],7% and 19%
same,Population Hoechst High Intensity Objects (%),[2]; [6],3% and 0%
same,Population Mitochondria Different-Phenotype (%),[2]; [6],67% and 100%
same,Population Mitotic Cells (%),[2]; [6],0% and 4%
same,Population Normal (%),[2]; [6],96% and 100%
same,Population Pyknosed Nuclei (%),[2]; [6],79% and 78%
same,Population Tubulin-Different-Phenotype (%),[2]; [6],89% and 100%
